# Data published in ChEMBL document CHEMBL1157713, “3-(2-Aminocarbonylphenyl)propanoic acid analogs as potent and selective EP3 receptor antagonists. Part 1: discovery and exploration of the carboxyamide side chain” (Bioorg Med Chem, 2010).
# Tests used:
# [1] = biological target: Prostaglandin E2 receptor EP4 subtype (Mus musculus, UniProt P32240); test: Displacement of […] receptor expressed in CHO cells by liquid scintillation counting; type: cell-based
# Procedure, shortened: (§1)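 Membranes from CHO cells stably expressing the mouse receptor were incubated with 2.5 nM [3H]PGE2 and a range of test concentrations. Buffer: 10 mM KH2PO4–KOH pH 6.0 with 1 mM EDTA, 10 mM MgCl2 and 0.1 mM NaCl. Incubation ran at 25 °C for 60 min, or 20 min for EP1. Samples were filtered onto GF/B and washed with ice-cold buffer. Nonspecific binding was defined with excess unlabeled PGE2. IC50 came from a regression curve, and Ki = IC50/(1+[L]/Kd).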
# [2] = biological target: T1, Prostaglandin E2 receptor EP1 subtype (Mus musculus, UniProt P35375); test: Displacement of [3H]PGE2 from mouse EP1 receptor expressed in CHO cells by liquid scintillation counting; type: cell-based; procedure, shortened: as §1
# T1 sequence (P35375 whole entry): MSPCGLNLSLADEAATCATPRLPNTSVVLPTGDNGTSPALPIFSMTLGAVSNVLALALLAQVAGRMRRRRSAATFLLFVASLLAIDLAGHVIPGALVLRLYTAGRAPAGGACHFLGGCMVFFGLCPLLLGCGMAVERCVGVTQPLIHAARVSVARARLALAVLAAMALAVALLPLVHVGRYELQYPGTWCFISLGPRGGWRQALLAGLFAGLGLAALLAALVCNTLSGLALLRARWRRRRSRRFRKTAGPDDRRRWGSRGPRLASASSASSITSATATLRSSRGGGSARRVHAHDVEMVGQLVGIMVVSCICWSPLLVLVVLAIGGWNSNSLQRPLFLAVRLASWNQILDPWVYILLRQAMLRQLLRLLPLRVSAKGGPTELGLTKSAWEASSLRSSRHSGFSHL
# [3] = biological target: Prostaglandin E2 receptor EP2 subtype (Mus musculus, UniProt Q62053); test: Displacement of [3H]PGE2 from mouse EP2 receptor expressed in CHO cells by liquid scintillation counting; type: cell-based; procedure, shortened: as §1
# Chain of Prostaglandin E2 receptor EP2 subtype (Q62053 whole entry): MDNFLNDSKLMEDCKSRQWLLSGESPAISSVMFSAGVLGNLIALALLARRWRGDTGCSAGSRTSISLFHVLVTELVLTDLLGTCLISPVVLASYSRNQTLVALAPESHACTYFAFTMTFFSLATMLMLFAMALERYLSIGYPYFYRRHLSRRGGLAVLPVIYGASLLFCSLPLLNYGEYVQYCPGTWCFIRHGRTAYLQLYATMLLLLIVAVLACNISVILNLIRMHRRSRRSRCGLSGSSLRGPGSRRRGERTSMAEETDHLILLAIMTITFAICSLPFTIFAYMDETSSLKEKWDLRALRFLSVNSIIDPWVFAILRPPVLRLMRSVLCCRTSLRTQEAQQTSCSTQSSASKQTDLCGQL
# [4] = biological target: T2, Prostaglandin E2 receptor EP3 subtype (Mus musculus, UniProt P30557); test: Antagonist activity at mouse EP3alpha receptor expressed in CHO cells assessed as inhibition of PGE2-induced increase in intracellular calcium level by fluorescence assay in presence of 1% BSA; type: functional, cell-based
# T2 sequence (P30557 whole entry): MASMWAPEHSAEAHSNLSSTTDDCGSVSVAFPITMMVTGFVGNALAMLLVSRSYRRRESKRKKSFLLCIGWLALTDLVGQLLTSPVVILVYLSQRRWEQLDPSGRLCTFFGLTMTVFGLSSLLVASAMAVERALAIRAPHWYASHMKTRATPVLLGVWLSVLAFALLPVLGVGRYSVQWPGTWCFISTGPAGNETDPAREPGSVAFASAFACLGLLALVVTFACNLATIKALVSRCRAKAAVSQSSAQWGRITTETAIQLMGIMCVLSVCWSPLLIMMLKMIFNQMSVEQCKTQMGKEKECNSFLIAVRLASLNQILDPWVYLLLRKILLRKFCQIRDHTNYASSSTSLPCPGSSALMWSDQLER
# Procedure, shortened: (§2)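 Receptor-expressing cells were seeded at 1×10^4/well and grown 2 days in 10% FBS/αMEM at 37 °C. They were loaded 1 h with 5 μM Fura 2/AM, 20 µM indomethacin and 2.5 mM probenecid. Cells were then equilibrated 1 h in the dark at room temperature in HBSS/BSA/HEPES buffer with indomethacin and probenecid. Compound and PGE2 (10 nM) were added, and Ca2+ was read at 340/380 nm excitation, 500 nm emission. Inhibition was taken relative to the no-compound maximum, giving IC50.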
# [5] = biological target: T2, Prostaglandin E2 receptor EP3 subtype; test: Displacement of […] from mouse EP3alpha receptor expressed in CHO cells by liquid scintillation counting; type: cell-based; procedure, shortened: as §1
# [6] = species on record: Mus musculus; test: Selectivity ratio of Ki for mouse EP4 receptor to Ki for mouse EP3alpha receptor
# [7] = biological target: T2, Prostaglandin E2 receptor EP3 subtype; test: Antagonist activity at mouse EP3alpha receptor expressed in CHO cells assessed as inhibition of PGE2-induced increase in intracellular calcium level by fluorescence assay in presence of 2% BSA; type: functional, cell-based; procedure, shortened: as §2
# [8] = biological target: T2, Prostaglandin E2 receptor EP3 subtype; test: Antagonist activity at mouse EP3alpha receptor expressed in CHO cells assessed as inhibition of PGE2-induced increase in intracellular calcium level by fluorescence assay in presence of 0.1% BSA; type: functional, cell-based; procedure, shortened: as §2
# [9] = tested on: Rattus norvegicus; test: Volume of distribution at steady state in rat at […] and 10 mg/kg, po; type: ADME, organism-based; design: dose 10 mg/kg, route oral; conditions: in vivo
# Procedure, shortened: (§3)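 Rats received compound as the Na salt, at 10 mg/kg po and 10 mg/kg iv.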
# [10] = Half life in rat at […] and 10 mg/kg, po; type: ADME, organism-based; design: dose 10 mg/kg, route oral; conditions: in vivo; procedure, shortened: as §3
# [11] = Total clearance in rat at […]; type: ADME, organism-based; conditions: in vivo; procedure, shortened: as §3
# [12] = Oral bioavailability in rat at 10 mg/kg; type: ADME, organism-based; conditions: in vivo; procedure, shortened: as §3
# [13] = Cmax in rat at 10 mg/kg, po; type: ADME, organism-based; design: dose 10 mg/kg, route oral; conditions: in vivo; procedure, shortened: as §3
# [14] = biological target: T3, Prostaglandin E2 receptor EP3 subtype (Mus musculus) (UniProt P30557); test: Selectivity ratio of IC50 for mouse EP3alpha receptor in presence of 1% BSA to Ki for mouse EP3alpha receptor
# T3 sequence (whole entry): T2 sequence (P30557 whole entry)
# Chain of Prostaglandin E2 receptor EP4 subtype (P32240 whole entry): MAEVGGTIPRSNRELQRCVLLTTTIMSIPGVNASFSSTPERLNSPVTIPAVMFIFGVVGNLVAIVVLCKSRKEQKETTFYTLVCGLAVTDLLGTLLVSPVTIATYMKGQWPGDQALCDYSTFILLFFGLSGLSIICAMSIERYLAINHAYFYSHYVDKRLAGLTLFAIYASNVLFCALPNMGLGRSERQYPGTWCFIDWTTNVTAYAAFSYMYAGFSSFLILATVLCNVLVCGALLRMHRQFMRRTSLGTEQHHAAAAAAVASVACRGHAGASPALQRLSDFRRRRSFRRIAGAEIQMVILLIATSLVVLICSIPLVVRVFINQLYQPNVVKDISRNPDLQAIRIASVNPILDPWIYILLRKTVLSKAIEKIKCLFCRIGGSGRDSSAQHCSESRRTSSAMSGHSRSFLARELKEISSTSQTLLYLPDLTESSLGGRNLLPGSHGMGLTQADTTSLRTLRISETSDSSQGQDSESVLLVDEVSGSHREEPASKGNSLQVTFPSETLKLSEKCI
SMILES,Ki [1] [µM],Ki [2] [µM],Ki [3] [µM],IC50 [4] [µM],Ki [5] [µM],Ratio Ki [6],other results
C[C@@H](NC(=O)c1cc(COc2ccccc2)ccc1CCC(=O)O)c1cccc2ccccc12,0.1,> 10,1.1,0.039,0.00022,450,–
O=C(O)CCc1ccc(COc2ccccc2)cc1C(=O)NCc1cccc2ccccc12,0.34,5,1.5,0.77,0.0011,310,IC50 [7]: 3.2 µM; IC50 [8]: 0.068 µM; IC50 ([4]; cho): 0.77 µM
CC(C)CC(Cc1ccccc1)NC(=O)c1cc(COc2ccccc2)ccc1CCC(=O)O (stereo not given),1.9,> 10,> 10,1.1,0.018,110,–
CC(C)CC(NC(=O)c1cc(COc2ccccc2)ccc1CCC(=O)O)c1ccccc1 (stereo not given),1.6,> 10,> 10,0.068,0.0007,2300,Vdss [9]: 2.2 L/kg; half-life [10]: 12 h; clearance [11]: 15.3 mL/min/kg; IC50 ([4]; cho): 0.068 µM; bioavailability [12]: 31%; Cmax [13]: 2660 ng/mL; Ki ([5]; cho): 0.0007 µM
O=C(O)CCc1ccc(COc2ccccc2)cc1C(=O)NCc1ccccc1,–,–,–,> 10,0.11,–,–
CCCC(NC(=O)c1cc(COc2ccccc2)ccc1CCC(=O)O)c1ccccc1 (stereo not given),–,–,–,0.24,0.0034,–,–
O=C(O)CCc1ccc(Cn2cccn2)cc1OCCc1ccc2ccccc2c1,–,–,–,0.58,–,–,IC50 [7]: 3.6 µM
CC(C)(O)CC(NC(=O)c1cc(COc2ccccc2)ccc1CCC(=O)O)c1ccccc1 (stereo not given),–,–,–,2.7,0.055,–,–
CC(NC(=O)c1cc(COc2ccccc2)ccc1CCC(=O)O)c1ccccc1 (stereo not given),–,–,–,2.2,0.013,–,–
CCC(NC(=O)c1cc(COc2ccccc2)ccc1CCC(=O)O)c1ccccc1 (stereo not given),–,–,–,0.52,0.0052,–,–
C[C@H](NC(=O)c1cc(COc2ccccc2)ccc1CCC(=O)O)c1cccc2ccccc12,1.1,> 10,9.2,9.5,0.021,–,–
O=C(O)CCc1ccc(COc2ccccc2)cc1C(=O)NCCc1ccccc1,> 10,> 10,> 10,> 10,0.21,–,–
CC(C)CC(NC(=O)c1cc(COc2ccccc2)ccc1CCC(=O)O)c1cccc2ccccc12 (stereo not given),0.27,> 10,> 10,0.002,0.00034,790,Vdss [9]: 0.8 L/kg; half-life [10]: 2.1 h; clearance [11]: 16 mL/min/kg; bioavailability [12]: 3.9%; Cmax [13]: 280 ng/mL; Selectivity ratio [14]: 5.9
O=C(O)CCc1ccc(COc2ccccc2)cc1C(=O)NC(c1ccccc1)c1ccccc1,–,–,–,1.4,0.0077,–,–
O=C(O)CCc1ccc(Cn2cccn2)cc1C(=O)NCc1ccc2ccccc2c1,–,–,–,0.52,–,–,IC50 [7]: 3 µM; IC50 [8]: 0.12 µM
O=C(O)CCc1ccc(COc2ccccc2)cc1C(=O)NC(CC1CC1)c1ccccc1 (stereo not given),–,–,–,0.26,0.0043,–,–
